Experimental data published in ChEMBL document CHEMBL5303300, “EUbOPEN Chemogenomics Library - Multiplex” (2023).
Several values for one entry are separate records, joined by “and”; a condition that tells them apart may be missing. Equal entries are not always repeated.

System: U2OS
Experiment: Multiplex assay against U2OS
Type: toxicity, cell-based
Details: human, number of replicates 2
Outline: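 Per cents of healthy-nucleus cells form the tubulin, mitochondrial-mass and membrane-permeability phenotype values. Live cells were stained at seeding with Hoechst33342, BioTracker Green Microtubule Cytoskeleton Dye, MitoTracker Red and Annexin V Alexa Fluor 680. After compound addition they were imaged on a CQ1 microscope at 37°C and 5% CO2, and CellPathfinder machine-learning gating split them into Hoechst high-intensity objects or normal cells, normal cells into healthy, pyknosed or fragmented nuclei, and pyknosed cells into mitotic or apoptotic.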

[1] = 12 h, 1 µM, compound concentration 1 uM
[2] = 12 h, 10 µM, compound concentration 10 uM
[3] = 24 h, 1 µM, compound concentration 1 uM
[4] = 24 h, 10 µM, compound concentration 10 uM
[5] = 48 h, 1 µM, compound concentration 1 uM
[6] = 48 h, 10 µM, compound concentration 10 uM

`COC(=O)Nc1nc2c(s1)-c1c(c(-c3cccnc3)nn1-c1ccc(C3(N(C)C)CC3)cc1)CC2.Cl.Cl` was tested, and the “Population Apoptotic (%)” value [1] was 100% and 85%, the “Population Healthy Nuclei (%)” value [1] was 44% and 73% and the “Population Hoechst High Intensity Objects (%)” value [1] was 0%. The “Population Mitochondria Different-Phenotype (%)” value [1] was 3% and 12%, the “Population Mitotic Cells (%)” value [1] was 0% and 14% and the “Population Normal (%)” value [1] was 100% and 99%. For the same compound, the “Population Pyknosed Nuclei (%)” value [1] was 4% and 13%, the “Population Tubulin-Different-Phenotype (%)” value [1] was 51% and 39% and the “Population Apoptotic (%)” value [2] was 58% and 63%. For the same compound, the “Population Fragmented Nuclei (%)” value [2] was 96% and 73%, the “Population Hoechst High Intensity Objects (%)” value [2] was 0% and the “Population Membrane Permeable-Phenotype (%)” value [2] was 28% and 26%. For the same compound, the “Population Mitochondria Different-Phenotype (%)” value [2] was 7% and 15%, the “Population Mitotic Cells (%)” value [2] was 41% and 36% and the “Population Normal (%)” value [2] was 100% and 99%. The “Population Pyknosed Nuclei (%)” value [2] was 1% and 6%, the “Population Tubulin-Different-Phenotype (%)” value [2] was 32% and 49% and the “Total Cell Count” value [2] was 1083 and 863. The “Population Apoptotic (%)” value [3] was 83% and 77%, the “Population Healthy Nuclei (%)” value [3] was 31% and 74% and the “Population Hoechst High Intensity Objects (%)” value [3] was 0% and 1%. The “Population Membrane Permeable-Phenotype (%)” value [3] was 5%, the “Population Mitochondria Different-Phenotype (%)” value [3] was 0% and 16% and the “Population Mitotic Cells (%)” value [3] was 16% and 22%. The “Population Normal (%)” value [3] was 100% and 98%, the “Population Pyknosed Nuclei (%)” value [3] was 9% and 17% and the “Population Tubulin-Different-Phenotype (%)” value [3] was 55% and 39%. For the same compound, the “Population Apoptotic (%)” value [4] was 75% and 71%, the “Population Fragmented Nuclei (%)” value [4] was 96% and 74% and the “Population Hoechst High Intensity Objects (%)” value [4] was 0%. For the same compound, the “Population Membrane Permeable-Phenotype (%)” value [4] was 25% and 13%, the “Population Mitochondria Different-Phenotype (%)” value [4] was 21% and 20% and the “Population Mitotic Cells (%)” value [4] was 25% and 28%. The “Population Normal (%)” value [4] was 99%, the “Population Pyknosed Nuclei (%)” value [4] was 1% and 8% and the “Population Tubulin-Different-Phenotype (%)” value [4] was 40% and 45%. For the same compound, the “Total Cell Count” value [4] was 1253 and 958, the “Population Apoptotic (%)” value [5] was 85% and 76% and the “Population Healthy Nuclei (%)” value [5] was 31% and 63%. For the same compound, the “Population Hoechst High Intensity Objects (%)” value [5] was 0%, the “Population Membrane Permeable-Phenotype (%)” value [5] was 19% and 10% and the “Population Mitochondria Different-Phenotype (%)” value [5] was 9% and 14%. For the same compound, the “Population Mitotic Cells (%)” value [5] was 14% and 23%, the “Population Normal (%)” value [5] was 100% and 99% and the “Population Pyknosed Nuclei (%)” value [5] was 10% and 28%. For the same compound, the “Population Tubulin-Different-Phenotype (%)” value [5] was 66% and 45%, the “Population Apoptotic (%)” value [6] was 66% and 70% and the “Population Fragmented Nuclei (%)” value [6] was 95% and 76%. For the same compound, the “Population Hoechst High Intensity Objects (%)” value [6] was 0%, the “Population Membrane Permeable-Phenotype (%)” value [6] was 13% and 23% and the “Population Mitochondria Different-Phenotype (%)” value [6] was 13% and 26%. The “Population Mitotic Cells (%)” value [6] was 33% and 30%, the “Population Normal (%)” value [6] was 100% and 99% and the “Population Pyknosed Nuclei (%)” value [6] was 2% and 10%. For the same compound, the “Population Tubulin-Different-Phenotype (%)” value [6] was 50% and 51% and the “Total Cell Count” value [6] was 1346 and 1010.

In the case of `O=C1Nc2ccc(C(=O)c3ccco3)cc2C1=Cc1cc(Cl)c(O)c(Cl)c1` [GW406108X], the “Population Apoptotic (%)” value [1] is reported as 25% and 65%, the “Population Fragmented Nuclei (%)” value [1] is reported as 11% and 2% and the “Population Healthy Nuclei (%)” value [1] is reported as 76% and 87%. The “Population Hoechst High Intensity Objects (%)” value [1] was 0%, the “Population Membrane Permeable-Phenotype (%)” value [1] was 3% and 0% and the “Population Mitochondria Different-Phenotype (%)” value [1] was 0%. For the same compound, the “Population Mitotic Cells (%)” value [1] was 75% and 34%, the “Population Normal (%)” value [1] was 100% and the “Population Pyknosed Nuclei (%)” value [1] was 11% and 9%. The “Population Tubulin-Different-Phenotype (%)” value [1] was 76% and 82%, the “Population Apoptotic (%)” value [2] was 83% and 47% and the “Population Fragmented Nuclei (%)” value [2] was 12% and 4%. For the same compound, the “Population Healthy Nuclei (%)” value [2] was 69% and 85%, the “Population Hoechst High Intensity Objects (%)” value [2] was 0% and the “Population Membrane Permeable-Phenotype (%)” value [2] was 0% and 1%. For the same compound, the “Population Mitochondria Different-Phenotype (%)” value [2] was 0%, the “Population Normal (%)” value [2] was 100% and the “Population Pyknosed Nuclei (%)” value [2] was 18% and 10%. The “Population Tubulin-Different-Phenotype (%)” value [2] was 52% and 87%, the “Population Apoptotic (%)” value [3] was 40% and 64% and the “Population Fragmented Nuclei (%)” value [3] was 4% and 2%. For the same compound, the “Population Healthy Nuclei (%)” value [3] was 85% and 88%, the “Population Hoechst High Intensity Objects (%)” value [3] was 0% and the “Population Membrane Permeable-Phenotype (%)” value [3] was 10% and 1%. The “Population Mitochondria Different-Phenotype (%)” value [3] was 2% and 0%, the “Population Mitotic Cells (%)” value [3] was 60% and 35% and the “Population Normal (%)” value [3] was 100%. For the same compound, the “Population Pyknosed Nuclei (%)” value [3] was 10% and 8%, the “Population Tubulin-Different-Phenotype (%)” value [3] was 75% and 79% and the “Population Apoptotic (%)” value [4] was 87% and 43%. For the same compound, the “Population Fragmented Nuclei (%)” value [4] was 8% and 5%, the “Population Healthy Nuclei (%)” value [4] was 73% and 82% and the “Population Hoechst High Intensity Objects (%)” value [4] was 0%. The “Population Membrane Permeable-Phenotype (%)” value [4] was 0% and 1%, the “Population Mitochondria Different-Phenotype (%)” value [4] was 0% and the “Population Normal (%)” value [4] was 100%. The “Population Pyknosed Nuclei (%)” value [4] was 17% and 12%, the “Population Tubulin-Different-Phenotype (%)” value [4] was 51% and 90% and the “Population Apoptotic (%)” value [5] was 33% and 48%. The “Population Fragmented Nuclei (%)” value [5] was 6% and 1%, the “Population Healthy Nuclei (%)” value [5] was 79% and 89% and the “Population Hoechst High Intensity Objects (%)” value [5] was 0%. The “Population Membrane Permeable-Phenotype (%)” value [5] was 2% and 1%, the “Population Mitochondria Different-Phenotype (%)” value [5] was 2% and 0% and the “Population Mitotic Cells (%)” value [5] was 66% and 51%. For the same compound, the “Population Normal (%)” value [5] was 100% and 99%, the “Population Pyknosed Nuclei (%)” value [5] was 13% and 8% and the “Population Tubulin-Different-Phenotype (%)” value [5] was 85% and 83%. For the same compound, the “Population Apoptotic (%)” value [6] was 90% and 51%, the “Population Fragmented Nuclei (%)” value [6] was 1% and 6% and the “Population Healthy Nuclei (%)” value [6] was 79% and 83%. The “Population Hoechst High Intensity Objects (%)” value [6] was 0%, the “Population Membrane Permeable-Phenotype (%)” value [6] was 2% and the “Population Mitochondria Different-Phenotype (%)” value [6] was 2% and 1%. The “Population Normal (%)” value [6] was 100%, the “Population Pyknosed Nuclei (%)” value [6] was 18% and 10% and the “Population Tubulin-Different-Phenotype (%)” value [6] was 66% and 90%.
